Molecular target: T1, Xanthine dehydrogenase/oxidase (Bos taurus, UniProt P80457)
Assay: Inhibition of bovine Xanthine oxidase assessed as reduction in uric acid level by spectrophotometry
Details: not given

T1 sequence (P80457 whole entry): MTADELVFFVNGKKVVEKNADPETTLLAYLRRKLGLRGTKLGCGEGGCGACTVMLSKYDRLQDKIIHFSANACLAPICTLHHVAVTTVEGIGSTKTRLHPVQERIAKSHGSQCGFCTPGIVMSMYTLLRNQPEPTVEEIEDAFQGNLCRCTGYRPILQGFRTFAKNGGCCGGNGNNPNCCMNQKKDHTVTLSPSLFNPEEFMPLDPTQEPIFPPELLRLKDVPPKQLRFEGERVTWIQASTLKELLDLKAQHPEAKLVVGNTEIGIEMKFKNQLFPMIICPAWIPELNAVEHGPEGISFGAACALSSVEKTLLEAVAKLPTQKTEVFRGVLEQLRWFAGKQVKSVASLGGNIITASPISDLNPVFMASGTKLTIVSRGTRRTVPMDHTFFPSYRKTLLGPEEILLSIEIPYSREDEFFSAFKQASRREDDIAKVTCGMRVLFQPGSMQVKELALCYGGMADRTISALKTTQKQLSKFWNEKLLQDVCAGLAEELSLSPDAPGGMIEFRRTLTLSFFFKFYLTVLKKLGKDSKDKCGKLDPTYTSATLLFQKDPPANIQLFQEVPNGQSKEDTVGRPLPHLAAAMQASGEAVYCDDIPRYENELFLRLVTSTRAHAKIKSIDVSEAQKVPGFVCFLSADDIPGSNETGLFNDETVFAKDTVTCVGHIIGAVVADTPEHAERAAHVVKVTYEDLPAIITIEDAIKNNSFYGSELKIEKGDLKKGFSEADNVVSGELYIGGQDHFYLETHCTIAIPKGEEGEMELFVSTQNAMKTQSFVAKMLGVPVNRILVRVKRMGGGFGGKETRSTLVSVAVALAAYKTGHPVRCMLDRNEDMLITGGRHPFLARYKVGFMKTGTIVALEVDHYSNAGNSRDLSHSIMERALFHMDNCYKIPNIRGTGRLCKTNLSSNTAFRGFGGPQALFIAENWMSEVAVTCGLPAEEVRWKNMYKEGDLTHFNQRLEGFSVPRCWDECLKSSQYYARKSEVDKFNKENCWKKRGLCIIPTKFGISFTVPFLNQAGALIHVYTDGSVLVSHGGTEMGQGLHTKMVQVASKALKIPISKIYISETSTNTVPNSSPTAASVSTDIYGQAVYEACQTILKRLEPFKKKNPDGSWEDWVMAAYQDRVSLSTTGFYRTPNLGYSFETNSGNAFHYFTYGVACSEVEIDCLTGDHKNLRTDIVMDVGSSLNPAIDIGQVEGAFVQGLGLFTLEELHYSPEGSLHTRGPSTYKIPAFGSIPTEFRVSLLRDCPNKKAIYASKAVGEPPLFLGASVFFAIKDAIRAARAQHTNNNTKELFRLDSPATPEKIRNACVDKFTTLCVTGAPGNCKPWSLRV

Q: For `Cc1ccc(COc2cc(O)cc3oc4cc(O)c(O)cc4c(=O)c23)cc1`, which IC50 is on record?
A: 5.73 µM

Q: With `O=c1c2cc(O)c(O)cc2oc2cc(O)cc(OCc3ccccc3Cl)c12` as the molecule, how does the IC50 read?
A: 6.41 µM

Q: With `O=c1c2cc(O)c(O)cc2oc2cc(O)cc(OCc3ccc(Br)cc3)c12` as the molecule, how does the IC50 read?
A: 20.1 µM

Q: Which IC50 does the source give for `Cc1cccc(COc2cc(O)cc3oc4cc(O)c(O)cc4c(=O)c23)c1` here?
A: 13.6 µM

Q: `N#Cc1ccc(COc2cc(O)cc3oc4cc(O)c(O)cc4c(=O)c23)cc1` was tested. Which IC50 did it give?
A: 4.67 µM

Q: With `Cc1ccccc1COc1cc(O)cc2oc3cc(O)c(O)cc3c(=O)c12` as the molecule, how does the IC50 read?
A: 7.08 µM

Q: With `O=c1c2cc(O)c(O)cc2oc2cc(O)cc(OCc3ccc(Cl)cc3)c12` as the molecule, how does the IC50 read?
A: 4.7 µM

Molecular target: T1, Xanthine dehydrogenase/oxidase
Assay: Inhibition of bovine Xanthine oxidase assessed as reduction in uric acid level at 10 ug/ml by spectrophotometry
Details: cattle
Procedure, shortened: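 Single-concentration screen at 10 μg/mL. XO activity was followed spectrophotometrically as uric acid formation at 293 nm and reported as percent inhibition. Below 60% inhibition at this concentration was recorded as not active.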

Q: Which inhibition at 10 µg/mL does the source give for `N#Cc1cccc(COc2cc(O)cc3oc4cc(O)c(O)cc4c(=O)c23)c1` here?
A: < 60%

Q: How did the inhibition at 10 µg/mL turn out when `O=c1c2cc(O)c(O)cc2oc2cc(O)cc(OCc3ccccc3F)c12` was run?
A: < 60%

Q: How did the inhibition at 10 µg/mL turn out when `O=c1c2cc(O)c(O)cc2oc2cc(O)cc(OCc3cccc(F)c3)c12` was run?
A: < 60%

Q: Which inhibition at 10 µg/mL does the source give for `O=c1c2cc(O)c(O)cc2oc2cc(O)cc(OCc3ccccc3[N+](=O)[O-])c12` here?
A: < 60%

Q: How did the inhibition at 10 µg/mL turn out when `O=c1c2cc(O)c(O)cc2oc2cc(O)cc(OCc3ccc([N+](=O)[O-])cc3)c12` was run?
A: < 60%

Q: With `O=c1c2cc(O)c(O)cc2oc2cc(O)cc(OCc3cccc(Cl)c3)c12` as the molecule, how does the inhibition at 10 µg/mL read?
A: < 60%

Q: With `O=c1c2cc(O)c(O)cc2oc2cc(O)cc(OCc3ccc(F)cc3)c12` as the molecule, how does the inhibition at 10 µg/mL read?
A: < 60%

Q: `N#Cc1ccccc1COc1cc(O)cc2oc3cc(O)c(O)cc3c(=O)c12` was tested. Which inhibition at 10 µg/mL did it give?
A: < 60%

Q: How did the inhibition at 10 µg/mL turn out when `O=c1c2cc(O)c(O)cc2oc2cc(O)cc(OCc3cccc(Br)c3)c12` was run?
A: < 60%

Q: With `O=c1c2cc(O)c(O)cc2oc2cc(O)cc(OCc3ccc(Cl)cc3Cl)c12` as the molecule, how does the inhibition at 10 µg/mL read?
A: < 60%

Q: How did the inhibition at 10 µg/mL turn out when `O=c1c2cc(O)c(O)cc2oc2cc(O)cc(OCc3ccccc3Br)c12` was run?
A: < 60%

Q: With `O=c1c2cc(O)c(O)cc2oc2cc(O)cc(OCc3c(Cl)cccc3Cl)c12` as the molecule, how does the inhibition at 10 µg/mL read?
A: < 60%

Q: For `O=c1c2cc(O)c(O)cc2oc2cc(O)cc(OCc3cccc([N+](=O)[O-])c3)c12`, which inhibition at 10 µg/mL is on record?
A: < 60%

From ChEMBL document CHEMBL1795214, “Discovery of novel xanthone derivatives as xanthine oxidase inhibitors” (Bioorg Med Chem Lett, 2011)
